Measured values from ChEMBL document CHEMBL6092172, “Exploration and characterization of the antimalarial activity of cyclopropyl carboxamides that target the mitochondrial protein, cytochrome b” (Eur J Med Chem, 2024).
Calls of active or inactive are those of the source. The calls are words filed in the database; no cut-off is given here.

Key:
Plasmodium falciparum [1] = assay: Antimalarial activity against asexual N-cyclopropyl-4-((cyclopropyl(2,4-dichlorobenzyl)amino)methyl)benzamide-resistant Plasmodium falciparum harbouring DHODH genome with 2 fold CNV measured after 72 hrs by LDH assay; format: functional, organism-based
Procedure, shortened: (§1)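 They were tested in a 72 h LDH assay: 10-point 3-fold dilutions […] in 0.1 % DMSO, with 100 nM chloroquine as the kill control. Incubation was 37 °C under 5 % CO2/5 % O2, then freeze–thaw, APAD/NBT/diaphorase mix, A650 after 30 min, and a four-parameter fit.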

Plasmodium falciparum [2] = assay: Effect on oxygen consumption rate in Plasmodium falciparum infected with human RBC at 5 uM in presence of TMPD by Seahorse XFe24 analyzer; format: functional, organism-based
Procedure, shortened: (§2)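 Malate-dependent OCR of P. falciparum measured first as 5 basal timepoints. Compound (5 μM) then injected and OCR followed for 8 timepoints. TMPD (cytochrome c donor) then added for 5 timepoints, followed by NaN3 (complex IV inhibitor) for 5 timepoints. Means and SDs of 3 technical replicates.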

Plasmodium falciparum [3] = assay: Antimalarial activity against asexual synchronized ring stage Plasmodium falciparum 3D7 infected with human RBC assessed as parasite arrest at 10 times EC50 treated every 24 hrs for 120 hrs followed by compound washout and subsequent addition of RBCs measured after 28 days by parasite reduction ratio assay; format: functional, organism-based
Procedure, shortened: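 Parasite reduction ratio assay on 3D7. […] Compound then washed out and uninfected RBCs and medium added. Regrowth measured by LDH assay after 28 days; means and SDs of 3 replicate experiments.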

Plasmodium falciparum [4] = assay: Antimalarial activity against asexual synchronized ring stage Plasmodium falciparum 3D7 infected with human RBC assessed as parasite arrest measured after 12 to 48 hrs by SYBR green staining based flow cytometry analysis; format: functional, organism-based; details: time 12-48 hrs
Procedure, shortened: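 Parasitemia measured by flow cytometry of SYBR Green-stained infected RBCs; mean of three technical replicates.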

Plasmodium falciparum [5] = assay: Antiplasmodial activity against Plasmodium falciparum NF54 stage V gametocytes assessed as reduction in xanthurenic acid induced female gametocyte development measured after 48 hrs by fluorescence microscopic analysis; details: NF54, 48 h
Plasmodium falciparum [6] = assay: Effect on oxygen consumption rate in Plasmodium falciparum infected with human RBC at 5 uM in presence of NaN3 by Seahorse XFe24 analyzer; format: functional, organism-based; procedure, shortened: as §2
Plasmodium falciparum [7] = assay: Effect on oxygen consumption rate in Plasmodium falciparum infected with human RBC at 5 uM by Seahorse XFe24 analyzer; format: functional, organism-based; procedure, shortened: as §2
Plasmodium falciparum [8] = assay: Antimalarial activity in asexual blood-stage Plasmodium falciparum Dd2-B2 infected in human O+ RBC assessed as minimum inoculum of resistance at 3 times IC90 measured for 60 days by SYBR green/Mito tracker deep red based flow cytometry analysis; format: functional, organism-based; details: time 60.0 day
Procedure, shortened: (§3)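 Cultures were grown in human O+ RBCs at 3 % hematocrit in AlbuMAX-supplemented RPMI-1640 at 37 °C under 5 % O2/5 % CO2/90 % N2. […] Wells were checked three times weekly by flow cytometry and smear; a well was positive at 0.3 % parasitemia with parasites seen on smear.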

Plasmodium falciparum [9] = assay: Antimalarial activity against asexual synchronized ring stage Plasmodium falciparum 3D7 infected with human RBC assessed as parasite growth inhibition measured after 48 hrs by giemsa staining based microscopy analysis; format: functional, organism-based; details: 3D7, Erythrocyte
Procedure, shortened: (§4)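 Giemsa-stained blood smears scored by microscopy for stage progression.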

Plasmodium falciparum [10] = assay: Antimalarial activity against asexual blood stage Plasmodium falciparum Dd2-B2 assessed as parasite recrudescence by measuring minimum inoculum of resistance measured for 60 days by flow cytometry; format: functional; details: time 60 day; procedure, shortened: as §3
Plasmodium falciparum [11] = assay: Antimalarial activity against asexual synchronized ring stage Plasmodium falciparum 3D7 infected with human RBC assessed as parasite arrest measured after 24 hrs by giemsa staining based microscopy analysis; format: functional, organism-based; procedure, shortened: as §4
Plasmodium falciparum [12] = assay: Antimalarial activity against asexual blood stage Plasmodium falciparum Dd2 incubated for 72 hrs by flow cytometry analysis; format: functional, organism-based; details: Dd2, 72 h
Procedure, shortened: (§5)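 Asexual parasites were exposed to compound for 72 h and growth was read as SYBR green signal by flow cytometry (FACS).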

Plasmodium falciparum [13] = assay: Antimalarial activity against asexual Plasmodium falciparum 3D7 incubated for 72 hrs by LDH assay; format: functional, organism-based; details: 3D7, 72 h
Procedure, shortened: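 P. falciparum 3D7 asexual parasites exposed 72 h at 37 °C (5 % CO2, 5 % O2) to a 10-point 1-in-3 dilution series […], 0.1 % DMSO; 0.1 % DMSO and 100 nM chloroquine as controls. Plates frozen at −80 °C and thawed, then LDH read (lactate/APAD/NBT/diaphorase, Tris pH 7.5) at 650 nm after 30 min.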

HepG2 = assay: Cytotoxicity against human HepG2 cells assessed as reduction in cell viability measured after 48 hrs by cell-titer glo assay; format: functional
Procedure, shortened: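 HepG2 cells grown in DMEM with 10 % FCS; 1000 cells per well seeded onto a 1:2 dilution series from 50 μM (0.5 % DMSO). Incubated 48 h at 37 °C, 5 % CO2. Viability read by CellTiter-Glo and normalised to DMSO and 10 μM bortezomib controls. Value from four-parameter fit; average of ≥2 independent experiments.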

Plasmodium falciparum [14] = assay: Antimalarial activity against asexual 4-(((N-cyclopropyl-2,4,6-trimethylphenyl)sulfonamido)methyl)-N-methylbenzamide-resistant Plasmodium falciparum harbouring cyt b […] mutant at Qo site measured after 72 hrs by LDH assay; format: functional, organism-based; procedure, shortened: as §1
Plasmodium falciparum [15] = assay: Antimalarial activity against asexual compound resistant Plasmodium falciparum harbouring cyt b F264L mutant at Qo site measured after 72 hrs by LDH assay; format: functional, organism-based; procedure, shortened: as §1
Plasmodium falciparum [16] = assay: Antimalarial activity against asexual blood stage Plasmodium falciparum Dd2 harbouring Cyt b with I22L mutant incubated for 72 hrs by flow cytometry analysis; format: functional, organism-based; details: Dd2, 72 h; procedure, shortened: as §5
Plasmodium falciparum [17] = assay: Antimalarial activity against asexual compound resistant Plasmodium falciparum harbouring cyt b […] mutant at Qo site measured after 72 hrs by LDH assay; format: functional, organism-based; procedure, shortened: as §1
Plasmodium berghei [18] = assay: Antiplasmodial activity against liver stage Plasmodium berghei sporozoites infected in human HepG2 assessed as reduction in parasite growth measured after 48 hrs by bioluminescence analysis; format: functional, organism-based; details: HepG2, 48 h
Procedure, shortened: (§6)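 HepG2 cells pre-treated with a 10-point dilution series of compound, then infected with luciferase-expressing P. berghei sporozoites. After 48 h, exoerythrocytic form viability read by bioluminescence.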

Plasmodium falciparum [19] = assay: Antimalarial activity against asexual Plasmodium falciparum SB1-A6 incubated for 72 hrs by SYBR green staining based flow cytometry analysis; format: functional, organism-based; details: SB1-A6, 72 h; procedure, shortened: as §5
Plasmodium falciparum [20] = assay: Antiplasmodial activity against Plasmodium falciparum NF54 stage V gametocytes assessed as reduction in xanthurenic acid induced male gametocyte development measured after 48 hrs by fluorescence microscopic analysis; details: NF54, 48 h
Plasmodium berghei [21] = assay: Antiplasmodial activity against exo-erythrocytic stage Plasmodium berghei sporozoites expressing GFP-Luc fused genes infected in human HepG2-A16-CD81 cells expressing EGFP assessed as reduction in parasite growth measured after 48 hrs by bioluminescence analysis; format: functional, organism-based; details: HepG2-A16-CD81, 48 h; procedure, shortened: as §6
Plasmodium falciparum [22] = assay: Antimalarial activity against asexual Plasmodium falciparum Dd2 harbouring ScDHODH incubated for 72 hrs by SYBR green staining based flow cytometry analysis; format: functional, organism-based; details: Dd2, 72 h; procedure, shortened: as §5
Plasmodium falciparum [23] = assay: Antimalarial activity against asexual Plasmodium falciparum 3D7 harbouring cytb with V259L mutant at Qo site incubated for 72 hrs by SYBR green staining based flow cytometry analysis; details: 3D7, 72 h
Plasmodium falciparum [24] = assay: Antimalarial activity against asexual N-cyclopropyl-4-((cyclopropyl(2,4-dichlorobenzyl)amino)methyl)benzamide-resistant Plasmodium falciparum harbouring DHODH genome with 5 fold CNV measured after 72 hrs by LDH assay; format: functional, organism-based; procedure, shortened: as §1

**Q.** Which results are given for `O=C(NC1CC1)c1ccc(CN(Cc2ccc(Cl)cc2Cl)C2CC2)cc1`?
**A.** EC50 (Plasmodium falciparum [1]): 620 nM; Activity (Plasmodium falciparum [2]): inactive; Activity (Plasmodium falciparum [3]): Active; Compound Showed Moderate To Slow Rate Of Kill Than Pyrimethamine And Slightly Quicker Than Atq; Activity (Plasmodium falciparum [4]): Active; EC50 (Plasmodium falciparum [5]): > 25000 nM; Activity (Plasmodium falciparum [6]): Active; Activity (Plasmodium falciparum [7]): Active; Activity (Plasmodium falciparum [8]): Active; EC50 (Plasmodium falciparum [9]): 2500 nM; Activity (Plasmodium falciparum [10]): 1.9 10^7No_unit; Activity (Plasmodium falciparum [11]): Active; EC50 (Plasmodium falciparum [12]): 118 nM

**Q.** Which EC50 (Plasmodium falciparum [13]) does the source give for `Cc1cccc(CN(Cc2ccc(C(=O)NC3CC3)cc2)C2CC2)c1C` here?
**A.** 150 nM

**Q.** And the CC50 (HepG2)?
**A.** > 40000 nM

**Q.** With `CCCN(Cc1ccc(C(=O)NC2CC2)cc1)Cc1c(C)cc(C)cc1C` as the molecule, how does the EC50 (Plasmodium falciparum [5]) read?
**A.** > 25000 nM

**Q.** Which EC50 (Plasmodium falciparum [13]) does the source give for `CN(C(=O)c1ccc(CN(Cc2ccccc2)C2CC2)cc1)C1CC1` here?
**A.** > 10000 nM

**Q.** How did the EC50 (Plasmodium falciparum [13]) turn out when `O=C(NC1CC1)c1ccc(CN(Cc2ccccc2)Cc2ccccc2)cc1` was run?
**A.** 590 nM

**Q.** For `O=C(Nc1ccccc1)c1ccc(CN(Cc2ccc(Cl)cc2Cl)C2CC2)cc1`, which EC50 (Plasmodium falciparum [13]) is on record?
**A.** 1200 nM

**Q.** For `O=C(NC1CCCC1)c1ccc(CN(Cc2ccc(Cl)cc2Cl)C2CC2)cc1`, which EC50 (Plasmodium falciparum [13]) is on record?
**A.** 1800 nM

**Q.** What does the source list for `CNC(=O)c1ccc(CN(C2CC2)S(=O)(=O)c2c(C)cc(C)cc2C)cc1`?
**A.** EC50 (Plasmodium falciparum [13]): 110 nM; EC50 (Plasmodium falciparum [14]): 283 nM; EC50 (Plasmodium falciparum [15]): 2100 nM; Activity (Plasmodium falciparum [2]): inactive; EC50 (Plasmodium falciparum [16]): 65 nM; CC50 (HepG2): > 40000 nM; EC50 (Plasmodium falciparum [17]): 1730 nM; EC50 (Plasmodium berghei [18]): > 50000 nM; Activity (Plasmodium falciparum [3]): Active; Compound Showed Moderate To Slow Rate Of Kill Than Pyrimethamine And Slightly Quicker Than Atq; Activity (Plasmodium falciparum [4]): Active; EC50 (Plasmodium falciparum [19]): > 10000 nM; EC50 (Plasmodium falciparum [5]): > 25000 nM; EC50 (Plasmodium falciparum [20]): 1100 nM; EC50 (Plasmodium berghei [21]): 70 nM; Activity (Plasmodium falciparum [6]): Active; Activity (Plasmodium falciparum [7]): Active; Activity (Plasmodium falciparum [8]): Active; EC50 (Plasmodium falciparum [22]): > 10000 nM; EC50 (Plasmodium falciparum [9]): 1300 nM; Activity (Plasmodium falciparum [10]): >2 10^7No_unit; EC50 (Plasmodium falciparum [23]): 420 nM; Activity (Plasmodium falciparum [11]): Active; EC50 (Plasmodium falciparum [24]): 500 nM; EC50 (Plasmodium falciparum [12]): 70 nM

**Q.** Which EC50 (Plasmodium falciparum [13]) does the source give for `CC(C)CN(Cc1ccc(C(=O)NC2CC2)cc1)C1CC1` here?
**A.** 400 nM

**Q.** `Cc1cc(Nc2ccc(S(F)(F)(F)(F)F)cc2)n2nc(C(C)(F)F)nc2n1` [DSM-265] was tested. Which Activity (Plasmodium falciparum [2]) did it give?
**A.** inactive

**Q.** And the EC50 (Plasmodium falciparum [16])?
**A.** 8 nM

**Q.** And the EC50 (Plasmodium falciparum [19])?
**A.** > 10000 nM

**Q.** What about the Activity (Plasmodium falciparum [7]) of the same molecule?
**A.** inactive

**Q.** And the EC50 (Plasmodium falciparum [22])?
**A.** > 10000 nM

**Q.** How did the Activity (Plasmodium falciparum [2]) turn out when `O=C1C(O)=C([C@H]2CC[C@H](c3ccc(Cl)cc3)CC2)C(=O)c2ccccc21` [ATOVAQUONE] was run?
**A.** inactive

**Q.** And the EC50 (Plasmodium falciparum [16])?
**A.** 5400 nM

**Q.** And the Activity (Plasmodium falciparum [4])?
**A.** Active

**Q.** And the EC50 (Plasmodium falciparum [19])?
**A.** > 10000 nM

**Q.** What about the Activity (Plasmodium falciparum [6]) of the same molecule?
**A.** Active

**Q.** And the Activity (Plasmodium falciparum [7])?
**A.** Active

**Q.** What about the EC50 (Plasmodium falciparum [22]) of the same molecule?
**A.** > 10000 nM

**Q.** And the EC50 (Plasmodium falciparum [9])?
**A.** 11700 nM

**Q.** What about the EC50 (Plasmodium falciparum [23]) of the same molecule?
**A.** 13 nM

**Q.** And the Activity (Plasmodium falciparum [11])?
**A.** Active
